Consider six compounds from ChEMBL document CHEMBL3407407, “New mimetic peptides inhibitors of Αβ aggregation. Molecular guidance for rational drug design” (Eur J Med Chem, 2015).

SMILES strings stand for the structures. Activity calls are given as the source filed them. No cut-off for these calls is given here.

Assay [1] addresses Amyloid-beta precursor protein (Homo sapiens) (UniProt P05067). The assay can be described thus: Inhibition of amyloid beta(42) aggregation (unknown origin) assessed as A11-positive oligomer formation at 100 uM after 0.5 to 70 hrs by kinetic study. A digest of the protocol: (§1)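 A11 dot-blot time course. Aβ42 at 25 mM (so in the source) was incubated at 37 °C with compound at 100 mM (so in the source), 5% DMSO vehicle (5% water for the reference). Aliquots were taken at 0.5, 1.5, 5, 20, 30, 55 and 70 h, spotted on nitrocellulose, then probed with A11 and anti-rabbit-HRP. Read-out was chemiluminescence.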

For assay [2] the target is unchanged. The assay can be described thus: Inhibition of amyloid beta(42) aggregation (unknown origin) at 0.75 to 100 uM after 7 days by thioflavin T fluorescence method. A digest of the protocol: (§2)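 Aβ42 at 25 mM (so in the source) in PBS, concentration set by A280 (ε 1490 M-1 cm-1), incubated quiescent at 37 °C for 7 days with compound (range 0–3200 mM as printed, from DMSO; final DMSO 5%). Samples then mixed with […] for 10 min at room temperature. Excitation 450 nm, emission 470–560 nm. Independent triplicates averaged, buffer+ThT+compound background subtracted.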

For assay [3] the target is unchanged. As to the kind of experiment: Inhibition of amyloid beta(42) aggregation (unknown origin) at 100 uM after 7 days by transmission electron microscopy. A digest of the protocol: (§3)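 Aβ42 at 25 mM (so in the source) was incubated with compound at 37 °C for 7 days. Aliquots were adsorbed for 1 min onto carbon-coated Formvar copper grids, then blotted, washed and negatively stained for transmission electron microscopy.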

The target is the same in assay [4]. As to the kind of experiment: Inhibition of amyloid beta(42) aggregation (unknown origin) at 0.78 to 3200 uM after 1.5 hrs using anti-oligomer A11 antibody by dot blot analysis. A digest of the protocol:
(§4)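 Aβ42 at 25 mM (so in the source) was incubated quiescent at 37 °C for 1.5 h across a compound concentration range (5% DMSO) and spotted on nitrocellulose. For A11, blots were blocked in PBS/0.2% Tween-20, then taken through A11 (1:4000, Hepes pH 7.0, overnight 4 °C) and anti-rabbit-HRP. For DE2B4 (total Aβ), blots were blocked in PBS-Tween/5% milk, then DE2B4 1:20,000 overnight 4 °C and anti-mouse-HRP. Read-out was chemiluminescence.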

For assay [5] the target is unchanged. The assay can be described thus: Inhibition of amyloid beta(42) aggregation (unknown origin) at 0.78 to 3200 uM after 1.5 hrs using anti-amyloid beta antibody DE2B4 by dot blot analysis. A digest of the protocol:
as §4

For assay [6] the target is unchanged. As to the kind of experiment: Inhibition of amyloid beta(42) aggregation (unknown origin) at 100 uM after 5 hrs by thioflavin T fluorescence-based kinetic study. Summed up:
(§5)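 In situ ThT kinetics. Aβ42 at 25 mM (so in the source) in PBS was incubated at 37 °C in sealed wells with 15 mM ThT and compound at 100 mM (so in the source), diluted 20-fold from DMSO to 5% DMSO. Fluorescence was read at intervals with excitation 450 nm and emission 470–600 nm. Background was corrected for ThT plus vehicle, with or without compound.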

The target is the same in assay [7]. The assay can be described thus: Inhibition of amyloid beta(42) aggregation (unknown origin) at 100 to 3200 uM after 1.5 hrs using anti-oligomer A11 antibody by dot blot analysis. A digest of the protocol: as §4
The target is the same in assay [8]. The assay can be described thus: Inhibition of amyloid beta(42) aggregation (unknown origin) at 100 to 3200 uM after 1.5 hrs using anti-amyloid beta antibody DE2B4 by dot blot analysis. A digest of the protocol: as §4
The target is the same in assay [9]. The assay can be described thus: Inhibition of amyloid beta(42) aggregation (unknown origin) at 100 to 200 uM after 7 days by transmission electron microscopy. Summed up: as §3
The target is the same in assay [10]. As to the kind of experiment: Inhibition of amyloid beta(42) aggregation (unknown origin) at 100 uM after 7 days by thioflavin T fluorescence method. Summed up: as §2
Assay [11] has the same target. As to the kind of experiment: Inhibition of amyloid beta(42) aggregation (unknown origin) assessed as A11-positive oligomer formation at 100 uM up to 1.5 hrs by kinetic study. Summed up: as §1
The target is the same in assay [12]. As to the kind of experiment: Inhibition of amyloid beta(42) aggregation (unknown origin) at 100 uM up to 1.5 hrs by thioflavin T fluorescence-based kinetic study. Summed up:
as §5

The target is the same in assay [13]. The assay can be described thus: Inhibition of amyloid beta(42) aggregation (unknown origin) after 7 days by thioflavin T fluorescence method. Summed up: as §2
Assay [14] shares this target. As to the kind of experiment: Inhibition of amyloid beta(42) aggregation (unknown origin) at 100 to 3200 uM after 7 days by transmission electron microscopy. Summed up:
as §3

Assay [15] has the same target. As to the kind of experiment: Inhibition of amyloid beta(42) aggregation (unknown origin) at 3200 uM after 7 days by thioflavin T fluorescence method. A digest of the protocol:
as §2

Amyloid-beta precursor protein (Homo sapiens), sequence (P05067 whole entry): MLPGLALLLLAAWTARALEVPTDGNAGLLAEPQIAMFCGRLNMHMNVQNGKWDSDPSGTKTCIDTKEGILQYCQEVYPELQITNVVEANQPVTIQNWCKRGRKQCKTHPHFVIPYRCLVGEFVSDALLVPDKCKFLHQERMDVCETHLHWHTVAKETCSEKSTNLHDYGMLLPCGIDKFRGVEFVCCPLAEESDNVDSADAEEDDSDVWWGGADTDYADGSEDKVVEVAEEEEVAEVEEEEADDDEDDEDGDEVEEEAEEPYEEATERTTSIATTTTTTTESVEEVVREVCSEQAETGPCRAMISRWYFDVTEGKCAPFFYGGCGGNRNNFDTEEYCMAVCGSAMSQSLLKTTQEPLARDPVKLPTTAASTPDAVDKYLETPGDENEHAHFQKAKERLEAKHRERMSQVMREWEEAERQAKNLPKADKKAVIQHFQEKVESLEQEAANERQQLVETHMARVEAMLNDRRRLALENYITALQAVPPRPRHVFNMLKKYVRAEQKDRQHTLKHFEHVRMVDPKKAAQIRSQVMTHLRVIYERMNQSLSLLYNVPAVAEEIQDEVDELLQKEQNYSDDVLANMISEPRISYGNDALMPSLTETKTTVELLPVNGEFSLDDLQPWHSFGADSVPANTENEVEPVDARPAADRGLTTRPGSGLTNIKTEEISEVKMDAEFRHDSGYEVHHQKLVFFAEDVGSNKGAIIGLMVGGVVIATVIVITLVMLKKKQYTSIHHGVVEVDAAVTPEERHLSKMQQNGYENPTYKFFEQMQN

Regarding `O=C(NCCCC[C@H](NC(=O)OCc1ccccc1)C(=O)O)OCc1ccccc1`, the inhibition result in assay [1], in assay [2], in [3], in assay [4] and in [5] was “inactive” in each case.

For the compound `O[C@H]1[C@H](O)[C@@H](O)[C@H](O)[C@@H](O)[C@@H]1O`, the inhibition entry in assay [1] is “inactive”.

For the compound `CC(C)(C)OC(=O)N[C@@H](CCCCNC(=O)OCc1ccccc1)C(=O)ON1C(=O)CCC1=O`, the inhibition entry in [6] is “inactive”. Moreover, the inhibition entry in assay [1], in [7], in assay [8], in assay [9], in [10] and in [11] was “Active” in each case. Further, the inhibition result in assay [12] was “Active”. Further, in assay [13], the inhibition result is “Dose-dependent effect”.

Turning to `O=C(NCCCC[C@H](NC(=O)OCc1ccccc1)C(=O)ON1C(=O)CCC1=O)OCc1ccccc1`, the inhibition entry in assay [6] is “inactive”. Also, the inhibition entry in [1], in assay [7], in [8], in assay [10], in assay [11] and in assay [12] was “Active” throughout. For the same compound, the inhibition entry in assay [13] was “Dose-dependent effect”.

Take `CNc1ccc(C(=O)N[C@@H](CCCCNC(=O)OCc2ccccc2)C(=O)O)cc1`: the inhibition result in [1] was “inactive”. Further, the inhibition result in [14] and in assay [15] was “Active” throughout. In assay [13], the inhibition result is “Dose-dependent effect”.

For the compound `O=C(NCCCC[C@H](NC(=O)OCC1c2ccccc2-c2ccccc21)C(=O)O)OCc1ccccc1`, the inhibition result in assay [1], in assay [3], in assay [4] and in [5] was “inactive” each time.
